# Reference: paper PMC10395004 (European journal of pharmaceutical sciences : official …, 2022)
# Structures can show the parent of a compound that is named as a salt. Where two headings read alike, the source gives them in different places.
# Experiments:
# [1] = format: in vivo, mice; details: for CL/F / Vd/F / AUC(0-t) / MRT last / MRT inf / half-life / Cmax / Tmax / increase of metabolite AUC by propranolol: DLX 12 mg/kg p.o.; for CL/F / Vd/F / AUC(0-inf) / AUC(0-t) / MRT last / MRT inf / half-life / Cmax / Tmax / increase of metabolite AUC by propranolol: plasma; for AUC(0-inf) / AUC(0-t) / MRT last / MRT inf / half-life / Cmax / Tmax: male, mouse, po, 12 mg/kg; for AUC(0-t): AUC0-t; for MRT last: MRT0-t; for MRT inf: MRT0-∞; for increase of metabolite AUC by propranolol: peak area
# How it was run: (§1)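 16 h later they received DLX 12 mg/kg p.o. in 0.5% methyl cellulose. Tail-vein blood (heparin) was taken at 0–24 h (9 points) and spun to plasma. Plasma was methanol-precipitated with IS and run by LC-MS against a DLX standard curve. Parameters came from noncompartmental analysis; ratios were taken between group means.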
# [2] = tested on: Cyp2d; format: in vivo, mice; details: male, mouse, plasma, po, 12 mg/kg
# How it was run: as §1
# [3] = format: in vivo, mice
# [4] = Cyp1a2-KO mice, Cyp2d+I (propranolol 30 mg/kg 16 h before)
# [5] = Cyp1a2-KO mice, control (vehicle)
# [6] = WT mice, Cyp2d+I (propranolol 30 mg/kg 16 h before)
# [7] = Cyp1a2-KO, Cyp1a2-KO mice, Cyp2d+I (propranolol 30 mg/kg 16 h before)
# [8] = Cyp1a2-KO, Cyp1a2-KO mice, control (vehicle)
# [9] = KO + control compared with WT + control, not statistically significant
# [10] = KO + inhibitor compared to KO + control
# [11] = WT + inhibitor compared to WT + control
smiles,measurement,setting,value
"CNCC[C@H](Oc1cccc2ccccc12)c1cccs1 [DLX, (3S)-N-methyl-3-(1-naphthyloxy)-3-(2-thienyl)propan-1-amine]",AUC0-t ratio Cyp2d+I/Control,[1]; Cyp1a2-KO mice,2.29
same,AUC0-∞ ratio Cyp2d+I/Control,[1]; Cyp1a2-KO mice,2.26
same,CL/F ratio Cyp2d+I/Control,[1]; Cyp1a2-KO mice,0.40
same,Cmax ratio Cyp2d+I/Control,[1]; Cyp1a2-KO mice,3.95
same,MRT0-t ratio Cyp2d+I/Control,[1]; Cyp1a2-KO mice,0.80
same,MRT0-∞ ratio Cyp2d+I/Control,[1]; Cyp1a2-KO mice,0.76
same,T1/2 ratio Cyp2d+I/Control,[1]; Cyp1a2-KO mice,0.83
same,Tmax ratio Cyp2d+I/Control,[1]; Cyp1a2-KO mice,0.40
same,Vd/F ratio Cyp2d+I/Control,[1]; Cyp1a2-KO mice,0.30
same,CL/F,[1]; [4],2.94 ± 0.34 mg/(hr*μmol/L)/kg
same,Vd/F,[1]; [4],15.44 ± 1.71 mg/(μmol/L)/kg
same,CL/F,[1]; [5],7.32 ± 1.60 mg/(hr*μmol/L)/kg
same,Vd/F,[1]; [5],51.03 ± 18.18 mg/(μmol/L)/kg
same,increase of AUC0-t by propranolol,[1]; KO + inhibitor vs KO + control,129%
same,increase of Cmax by propranolol,[1]; KO + inhibitor vs KO + control,295%
same,AUC0-t KO control/WT control ratio,[1]; KO control vs WT control,0.89
same,AUC0-∞ KO control/WT control ratio,[1]; KO control vs WT control,0.89
same,CL/F KO control/WT control ratio,[1]; KO control vs WT control,1.18
same,Cmax KO control/WT control ratio,[1]; KO control vs WT control,0.56
same,MRT0-t KO control/WT control ratio,[1]; KO control vs WT control,1.14
same,MRT0-∞ KO control/WT control ratio,[1]; KO control vs WT control,1.16
same,T1/2 KO control/WT control ratio,[1]; KO control vs WT control,1.04
same,Tmax KO control/WT control ratio,[1]; KO control vs WT control,1.81
same,Vd/F KO control/WT control ratio,[1]; KO control vs WT control,1.28
same,increase of AUC0-t by propranolol,[1]; WT + inhibitor vs WT + control,304%
same,increase of Cmax by propranolol,[1]; WT + inhibitor vs WT + control,177%
same,AUC0-t ratio Cyp2d+I/Control,[1]; WT mice,4.04
same,AUC0-∞ ratio Cyp2d+I/Control,[1]; WT mice,4.01
same,CL/F ratio Cyp2d+I/Control,[1]; WT mice,0.30
same,Cmax ratio Cyp2d+I/Control,[1]; WT mice,2.78
same,MRT0-t ratio Cyp2d+I/Control,[1]; WT mice,1.10
same,MRT0-∞ ratio Cyp2d+I/Control,[1]; WT mice,1.04
same,T1/2 ratio Cyp2d+I/Control,[1]; WT mice,0.76
same,Tmax ratio Cyp2d+I/Control,[1]; WT mice,0.91
same,Vd/F ratio Cyp2d+I/Control,[1]; WT mice,0.26
same,increase of AUC of DLX by propranolol,[1]; WT mice,3 folds
same,CL/F,[1]; [6],1.88 ± 0.60 mg/(hr*μmol/L)/kg
same,Vd/F,[1]; [6],10.27 ± 5.02 mg/(μmol/L)/kg
same,CL/F,"[1]; WT mice, control (vehicle)",6.19 ± 0.97 mg/(hr*μmol/L)/kg
same,Vd/F,"[1]; WT mice, control (vehicle)",39.87 ± 9.28 mg/(μmol/L)/kg
same,AUC(0-inf),[1]; Cyp1a2-KO,1.89 ± 0.39 µM·h
same,AUC(0-t),[1]; [7],4.23 ± 0.56 µM·h
same,AUC(0-t),[1]; [8],1.85 ± 0.39 µM·h
same,MRT last,[1]; [7],4.61 ± 0.29 h
same,MRT last,[1]; [8],5.73 ± 0.22 h
same,MRT inf,[1]; [7],4.83 ± 0.27 h
same,MRT inf,[1]; [8],6.39 ± 0.26 h
same,half-life,"[1]; Cyp1a2-KO, T1/2, Cyp1a2-KO mice, Cyp2d+I (propranolol 30 mg/kg 16 h before)",3.66 ± 0.24 h
same,half-life,"[1]; Cyp1a2-KO, T1/2, Cyp1a2-KO mice, control (vehicle)",4.43 ± 0.64 h
same,AUC(0-inf),[1],2.12 ± 0.4 µM·h
same,AUC(0-t),[1]; [6],8.45 ± 2.46 µM·h
same,AUC(0-t),"[1]; WT mice, control (vehicle)",2.09 ± 0.41 µM·h
same,Cmax,[1]; [4],790 ± 210 nM
same,Cmax,[1]; [5],200 ± 20 nM
same,Cmax,[1]; [6],1000 ± 210 nM
same,Cmax,"[1]; WT mice, control (vehicle)",360 ± 50 nM
same,MRT last,[1]; [6],5.51 ± 0.16 h
same,MRT last,"[1]; WT mice, control (vehicle)",5.02 ± 0.18 h
same,MRT inf,[1]; [6],5.75 ± 0.21 h
same,MRT inf,"[1]; WT mice, control (vehicle)",5.52 ± 0.34 h
same,half-life,"[1]; T1/2, WT mice, Cyp2d+I (propranolol 30 mg/kg 16 h before)",3.32 ± 0.52 h
same,half-life,"[1]; T1/2, WT mice, control (vehicle)",4.28 ± 0.41 h
same,Tmax,[1]; [4],1 ± 0.35 h
same,Tmax,[1]; [5],2.5 ± 0.5 h
same,Tmax,[1]; [6],1.25 ± 0.25 h
same,Tmax,"[1]; WT mice, control (vehicle)",1.38 ± 0.38 h
same,AUC(0-inf),[2]; Cyp1a2-KO,4.27 ± 0.57 µM·h
same,AUC(0-inf),[2],8.5 ± 2.45 µM·h
same,decrease of DLX level in liver,[3]; [9],48%
same,decrease of DLX level in lung,[3]; [9],31%
same,increase of DLX level in kidney,[3]; [9],62%
same,increase of DLX levels in brain and testis,[3]; [9],around 25%
same,increase of DLX level in liver,[3]; [10],3 folds
same,increase of DLX levels in other tissues (than liver),[3]; [10],around 1.5 folds
same,elevation of DLX level in liver by Cyp2d inhibitor,[3]; KO mice (discussion),4.0 folds
same,increase of DLX level in kidney by Cyp2d inhibitor,[3]; KO mice (discussion),3.9 folds
same,increase of DLX level in kidney,[3]; [11],Three-fold
same,"increase of DLX levels in epididymis, testis and brain",[3]; [11],1–2 folds
same,increase of DLX levels in liver and spleen,[3]; [11],around 90%
same,elevation of DLX level in liver by Cyp2d inhibitor,[3]; WT mice (discussion),1.9 folds
same,increase of DLX level in kidney by Cyp2d inhibitor,[3]; WT mice (discussion),2.5 folds
"O=S(=O)(O)Oc1cccc2ccccc12 [M28, 1-naphthol sulfate]",increase of metabolite AUC by propranolol,[1]; KO mice,73%
same,increase of metabolite AUC by propranolol,[1]; WT mice,103%
same,increase of metabolite abundance in kidney by Cyp2d inhibitor,"[3]; WT + inhibitor vs WT + control, or KO + inhibitor vs KO + control",over 65%
